Only some compounds are listed: those with a hit (about 3.5% of all), similar ones and a draw of the others.
MrgX1 allo act = positive allosteric modulators of MrgX1, primary screen, HEK293 cells, Fluo-4 calcium flux; Mas-related G-protein coupled receptor member X1 (Homo sapiens), Q96LB2; FDSS; active compounds read high; B-score at 10 µM; hit rate 0.63% among 310,000; AID 588675, 2011;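 active = plate-corrected calcium response at least 3 library SD above typical, normal starting fluorescence, not activating the receptor alone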;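 also: compound read alongside a low EC10 to EC30 dose of BAM8-22 agonist; peak minus trough fluorescence over baseline measured at the second addition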
Target sequence (Q96LB2 whole entry, looked up): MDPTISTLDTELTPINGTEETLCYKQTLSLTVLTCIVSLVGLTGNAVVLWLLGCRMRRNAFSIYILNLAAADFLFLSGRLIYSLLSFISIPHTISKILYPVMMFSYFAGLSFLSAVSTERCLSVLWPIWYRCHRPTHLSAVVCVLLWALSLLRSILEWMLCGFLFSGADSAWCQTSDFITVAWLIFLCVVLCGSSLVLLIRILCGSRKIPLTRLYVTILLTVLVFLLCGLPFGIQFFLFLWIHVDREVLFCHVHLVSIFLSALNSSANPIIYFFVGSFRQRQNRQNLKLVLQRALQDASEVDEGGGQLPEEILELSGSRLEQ
MrgX1 agonist = agonists of human MrgX1 receptor, primary screen, HEK293 cells, Fluo-4 calcium flux; Mas-related G-protein coupled receptor member X1 (Homo sapiens), Q96LB2; Fluo-4 calcium fluorescence, agonist mode; active compounds read high; B-score at 10 µM; hit rate 0.44% among 310,000; AID 588627, 2011;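 active = calcium response B-score plate-corrected fluorescence ratio at least 3 library SD, with starting fluorescence B-score inside 5 SD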
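Test system: HEK293 cells stably expressing human MrgX1 receptor; Input: fifteen thousand cells per well; Dosing: compound delivered in addition one of three; Schedule: overnight seeding, then 1 h dark dye loading; Technique: Fluo-4 NW calcium fluorescence; Measure: B-scored fluorescence response ratio; Controls: positive and negative controls per plate.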
RGS4 inh = RGS4 inhibitors, primary screen, cell-based, HEK293 M3R inducible RGS4, calcium flux; Regulator of G-protein signaling 4 (Homo sapiens), P49798; Fluo-4 calcium flux; active compounds read high; triggered by carbachol at its EC20; B-score at 10 µM; hit rate 0.45% among 310,000; AID 463165, 2010;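 active = B-score, a plate-corrected calcium signal, over three deviations above library mean, with baseline fluorescence within five deviations of library mean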;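 also: RGS4 expression induced by doxycycline in cells with stable M3 receptor; B-score is computed from the integrated fluorescence ratio over baseline after carbachol; higher B-score means a larger calcium signal and so more RGS4 inhibition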
MrgX1 antag = antagonists of human MrgX1 receptor, primary screen, HEK293 cells, Fluo-4 calcium flux | Mas-related G-protein coupled receptor member X1 (Homo sapiens), Q96LB2 | BAM8-22 antagonism; active compounds read low | B-score at 10 µM | hit rate 1.3% among 310,000;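 active = calcium-response B-score plate-corrected more than 3 library SD below zero, starting fluorescence within 5 deviations, no agonist response on first addition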;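 also: peak minus trough fluorescence over baseline after final BAM8-22 challenge near maximal dose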
RGS4 act = RGS4 potentiators or activators, primary screen, cell-based, HEK293 M3R inducible RGS4, calcium flux; carbachol calcium flux Fluo4; active compounds read low; B-score at 10 µM; hit rate 0.92% among 310,000;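 active = B-score of the integrated calcium signal more than 4 SD below the library mean, with starting fluorescence not abnormally high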;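 also: negative B-score means reduced calcium response which marks RGS4 activation or potentiation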
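Also added: carbachol at ECmax as muscarinic agonist stimulus; Assay system: HEK293 cells with stable M3R and inducible RGS4; Timing: overnight RGS4 induction, 30 min dye load 37 °C, 20 min compound RT; Measured by: Fluo4-AM (2 µM) calcium-flux fluorescence, kinetic read.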
Active calls of the source: *; i = inactive.

SMILES | MrgX1 allo act | MrgX1 agonist | RGS4 inh | MrgX1 antag | RGS4 act
CC(OC(=O)c1cc(Br)ccc1O)C(=O)Nc1ccc(S(=O)(=O)N2CCCC2)cc1 (stereo not given) | i | i | i | i | i
COc1cc(CN2CCC(CCC(=O)NC3CC3)CC2)cc(Cl)c1OC | i | i | i | i | i
COc1ccc(NC(=S)N2CCC(NC(=O)c3ccco3)CC2)cc1 | i | i | i | i | i
COc1ccc(Nc2nc(-c3cccc(OC)c3O)nc3ccccc23)cc1 | i | i | i | i | -7.6*
CCOc1cc(/C=C2/NC(=O)N(CC(=O)Nc3cccc(C)c3)C2=O)ccc1OC | i | i | i | -7.1* | i
CC1(C)CC(NC(=O)c2ccccn2)CC(C)(C)N1O | i | i | i | i | i
c1cc2c3c(cccc3c1)NC1(CCC3(CC1)Nc1cccc4cccc(c14)N3)N2 | 7* | i | i | i | -8.2*
Cc1ccc(CN2CCN(Cc3ccccc3)C(CCO)C2)s1 (stereo not given) | i | i | i | i | i
O=C1Nc2ccccc2C1=Nc1ccc(Br)cc1 | i | i | i | i | i
Cc1ccc(S(=O)(=O)Nn2c(O)c(C=C3N=c4ccccc4=N3)sc2=S)cc1 | i | i | i | -5.3* | i
CCCc1cc(-c2nc(N)ncc2-c2ccc3c(c2)OCCCO3)c(O)cc1OC | i | i | i | i | -9.2*
Cc1nc(C2CCC3C4CCC5=CC(=O)CC[C@]5(C)C4CC[C@]23C)cs1 (stereo not given in full) | i | i | i | i | -10*
CC(Nc1ccc2c(c1)OCCO2)C(=O)N1c2ccccc2CC1C (stereo not given) | i | i | i | i | i
NC(=O)Cn1c(=O)n(CC(=O)N2CCCCC2)c(=O)c2sccc21 | i | i | i | i | i
COc1ccc(CN(C(=O)c2oc3cc(C)ccc3c2C)C2CCS(=O)(=O)C2)cc1OC (stereo not given) | i | i | i | i | i
COCCCNC(=O)c1ccc2c(c1)nc(C)n2-c1cccc(C)c1 | i | i | i | i | i
COc1ccc2cc(N=Cc3nc(-c4ccc(C)cc4)oc3O)cnc2c1 | i | i | i | i | i
COc1ccc(OC)c(/C=C2\Oc3cc(OCC(=O)N4CC(O)C[C@H]4C(=O)O)ccc3C2=O)c1 (stereo not given in full) | 14* | i | i | i | i
COc1ccc(-c2csc(NC(=O)c3ccc(OCC(=O)N4CCOCC4)c(OC)c3)n2)cc1 | i | i | i | -5.1* | i
CCNC(=O)/C(C#N)=C/c1c(N2CCN(c3cccc(Cl)c3)CC2)nc2c(C)cccn2c1=O | i | i | i | i | -11*
Nc1ccc(C(=O)O)c(O)c1 | i | i | i | i | i
Oc1ccccc1N1CCN(c2ncnc3scc(-c4ccccc4)c23)CC1 | i | i | i | i | -7.4*
CCOc1ccc(NCc2cccn2-c2nnc(N3CCC(C(=O)NCCCN4CCCCC4)CC3)s2)cc1 | i | i | i | i | -9*
CC1(NC(=O)CC[N+](C)(C)CCO)CS(=O)(=O)CC1S(=O)(=O)[O-] (stereo not given) | i | i | i | -5.3* | i
OCc1nc2ccccc2n1Cc1c(F)cccc1Cl | i | i | i | i | i
O=C(N/N=C/c1ccc[nH]1)c1ccc(COc2cccc3cccnc23)cc1 | 7.8* | i | i | -7.2* | i
Cc1ccc(S(=O)(=O)CCC(=O)OCC(=O)c2cc(C)ccc2C)cc1 | i | i | i | i | i
CC(SC#N)C(=O)C12CC3CC(CC(C3)C1)C2 (stereo not given) | i | i | i | -5.1* | i
Cc1cc2oc(=O)cc(CN(C)Cc3ccccc3)c2cc1C(C)C | i | i | i | i | i
